In PubChem BioAssay one finds outcome, inhibition and potentiation data, which are given here for 39 compounds.

Activity calls are given as the source filed them.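 The calls were made as follows, unless noted: active = primary screen active whose calcium signal fell more than 3 SD beyond the full-serotonin control mean in both duplicate plates; inactive = the rest.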

Tested on in the first assay: not listed separately
Description: calcium flux inhibitors in TRPC4/5HT1a cells, confirmation, counter-screen for TRPC4 inhibitor project, cell-based, second counter screen, HEK293 TRPC4/5HT1a, Fluo-4 (AID 434978).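 As to outcome: serotonin given first at submaximal then at maximal dose after compound preincubation.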 The following applies: Fluo-4 calcium flux, at 10 µM, serotonin added to trigger calcium flux; hits give high values. The method in brief:
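Times: 110 s each for compound, submaximal and ECmax serotonin; Assay system: TRPC4/5HT1a HEK293 cells; Also added: serotonin, a submaximal addition followed by a maximal (ECmax) addition; Replicates: each compound tested on duplicate plates; Measured by: Fluo-4 calcium fluorescence.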
(In general: A change in cytosolic calcium serves as a functional read-out for many receptors and channels.)
Regarding `COc1cc(/C=C2\C(=N)N3N=C(S(C)(=O)=O)SC3=NC2=O)ccc1OC(=O)c1cccs1`, the outcome was inactive.

For `c1ccc(CN2CCN(c3nc4ccccc4s3)CC2)cc1`, the result was inactive.

The inhibition is the share of the control response that was lost under treatment. As to `COc1ccccc1N(C(=O)c1snc(C(N)=O)c1N)C(C(=O)NCc1ccccc1)c1ccc(O)cc1` (stereo not drawn), the inhibition was 26.4% (active).

Turning to `Cc1ccc(SC(CC(=O)c2ccc(C(C)(C)C)cc2)C(=O)O)cc1` (stereo not drawn), the outcome was inactive.

As for `COc1ccc(C2CC(=O)c3cnc(N4CCN(Cc5ccccc5)CC4)nc3C2)cc1` (stereo not drawn), the outcome was inactive.

Turning to `CC(=O)Nc1ccc(S(=O)(=O)N2CCN(CCCOc3cc(C)ccc3C)CC2)cc1`, the outcome was inactive.

As to `COc1cc(/C=C/C(=O)OCC(=O)Nc2c(C)n(C)n(-c3ccccc3)c2=O)ccc1OCC#N`, the result was inactive.

Turning to `Cc1cc2oc(C(=O)N(Cc3ccco3)C3CCS(=O)(=O)C3)cc(=O)c2cc1Cl` (stereo not drawn), the outcome was inactive.

On to `CCOCCCn1cnc2c(c1=O)c1nc3ccccc3nc1n2-c1ccc(C)cc1`, for which the outcome was inactive.

On to `O=C(c1ccccc1F)N1CCN(c2ccc([N+](=O)[O-])cc2-n2cccc2)CC1`, for which the result was inactive.

As to `CN(CC(=O)Nc1ccc(F)cc1)C(=O)COC(=O)c1ccccc1`, the result was inactive.

For `O=C(NC1CC1)c1ccc2c(c1)N(Cc1ccc(Cl)cc1)CCS2`, the outcome was inactive.

Consider `O=C(Nc1ccc2c(c1)OCO2)c1cnn2cccnc12`, for which the result was inactive.

Take `CCc1nc2ccccc2n1Cc1ccccc1F`: the result was inactive.

For `CN(Cc1ccco1)C(=O)Cn1ncc2c([nH]c3ccccc32)c1=O`, the outcome was inactive.

With `CN1CCN(NC(=O)Nc2cc(Cl)cc(Cl)c2)CC1`, the result was inactive.

`Cc1ccc2nc(C(=O)N3CCc4c([nH]c5ccccc45)C3c3ccccn3)cn2c1` (stereo not drawn): the result was inactive.

In the case of `Clc1ccc(N=C2SCC3CCCCN23)cc1` (stereo not drawn), the outcome was inactive.

With `O=S(=O)(c1ccc(Oc2ccc(Br)cc2)cc1)N1CCOCC1`, the result was inactive.

Consider `O=S(=O)(Nc1ccc(S(=O)(=O)Nc2cccc3ccccc23)cc1)c1ccccc1`, for which the result was inactive.

`COc1ccc(N(C(=O)c2snc(C(N)=O)c2N)C(C(=O)NC2CCCCC2)c2ccc(C)o2)c(OC)c1` (stereo not drawn): the outcome was inactive.

As for `Cc1ccc(S(=O)(=O)Nc2ccc(N=Nc3ccc(O)cc3)cc2)cc1`, the outcome was inactive.

As for `O=C(c1ccccc1)c1coc2ccc(O)c(CN3CCOCC3)c12`, the outcome was inactive.

As for `CCOc1ccc(N=CNc2ccc(OCC)cc2)cc1`, the result was inactive.

Take `COCCSc1ccccc1C(=O)N1CCC(Cc2ccccc2)CC1`: the result was inactive.

`O=C(c1ccccc1F)N1CCN(c2ccc([N+](=O)[O-])c3cccnc23)CC1`: the outcome was inactive.

In the case of `Cc1ccc(NS(=O)(=O)c2cc(C(=O)N3CCc4ccccc4C3)ccc2Cl)cc1`, the result was inactive.

For `CCn1cc(CN2CCC(n3nccc3NC(=O)CCOc3ccccc3)CC2)c(C)n1`, the outcome was inactive.

For `CCN1CCN(c2ccc(S(=O)(=O)N3CCCCC3)cc2NC(=O)COc2cc(C)ccc2Cl)CC1`, the outcome was inactive.

Regarding `CN(C)CCCCOc1cccc(Br)c1`, the result was inactive.

For the compound `CC(C)c1ccc(C(C)NCCS(=O)(=O)c2ccc(Br)cc2)cc1` (stereo not drawn), the outcome was inactive.

Turning to `COc1cc2c(C(=O)N3CCN(C)CC3)c(CSc3ccccc3)n(C)c2cc1Br`, the outcome was inactive.

Turning to `Cc1c(N2C(=O)/C(=C/c3ccccc3)SC2=S)c(=O)n(-c2ccccc2)n1C`, the outcome was inactive.

On to `Cc1n[nH]c(C)c1Cc1c(F)cccc1Cl`, for which the outcome was inactive.

With `O=C(Nc1ccc([N+](=O)[O-])cn1)C1CCCCC1`, the outcome was inactive.

For the compound `O=c1[nH][nH]c(-c2ccccc2)c1C=Nc1ccc(F)cc1F`, the outcome was inactive.

With `COc1ccccc1C1/C(=C(\O)c2ccc3c(c2)OCCO3)C(=O)C(=O)N1Cc1cccnc1` (stereo not drawn), the inhibition is 41.7% (active).

Regarding `CCN(CC)CCSc1nnc2c3ccccc3n(Cc3ccccc3)c2n1`, the result was inactive.

For the compound `CCCn1c(SCC(=O)N2c3ccccc3Sc3ccccc32)nc2c1c(=O)n(C)c(=O)n2C`, the outcome was inactive.

The test system of the next assay is TRPC4 (mouse), co-expressed with 5HT1a in HEK293. Description: calcium flux potentiators in TRPC4/5HT1a cells, confirmation, counter-screen for TRPC4 potentiator project, cell-based, second counter screen, HEK293 TRPC4/5HT1a, Fluo-4 (AID 434979;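 active = signal rise over 3 SD above mean of control wells given weak agonist, in both repeats and first screen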). The following applies: Fluo-4 calcium flux, at 10 µM, serotonin added at its EC20 dose; hits give high values.
As for `COc1cc(/C=C2\C(=N)N3N=C(S(C)(=O)=O)SC3=NC2=O)ccc1OC(=O)c1cccs1`, the result was inactive.

In the case of `c1ccc(CN2CCN(c3nc4ccccc4s3)CC2)cc1`, the potentiation was 14.8% (active).

As for `COc1ccccc1N(C(=O)c1snc(C(N)=O)c1N)C(C(=O)NCc1ccccc1)c1ccc(O)cc1` (stereo not drawn), the result was inactive.

Take `Cc1ccc(SC(CC(=O)c2ccc(C(C)(C)C)cc2)C(=O)O)cc1` (stereo not drawn): the outcome was inactive.

With `COc1ccc(C2CC(=O)c3cnc(N4CCN(Cc5ccccc5)CC4)nc3C2)cc1` (stereo not drawn), the potentiation was 14.7% (active).

With `CC(=O)Nc1ccc(S(=O)(=O)N2CCN(CCCOc3cc(C)ccc3C)CC2)cc1`, the outcome was inactive.

Consider `COc1cc(/C=C/C(=O)OCC(=O)Nc2c(C)n(C)n(-c3ccccc3)c2=O)ccc1OCC#N`, for which the outcome was inactive.

With `Cc1cc2oc(C(=O)N(Cc3ccco3)C3CCS(=O)(=O)C3)cc(=O)c2cc1Cl` (stereo not drawn), the potentiation was 70.9% (active).

`CCOCCCn1cnc2c(c1=O)c1nc3ccccc3nc1n2-c1ccc(C)cc1`: the outcome was inactive.

As for `O=C(c1ccccc1F)N1CCN(c2ccc([N+](=O)[O-])cc2-n2cccc2)CC1`, the potentiation was 17.1% (active).

As to `CN(CC(=O)Nc1ccc(F)cc1)C(=O)COC(=O)c1ccccc1`, the potentiation was 23.8% (active).

For `O=C(NC1CC1)c1ccc2c(c1)N(Cc1ccc(Cl)cc1)CCS2`, the result was inactive.

For `O=C(Nc1ccc2c(c1)OCO2)c1cnn2cccnc12`, the potentiation was 48.5% (active).

With `CCc1nc2ccccc2n1Cc1ccccc1F`, the outcome was inactive.

As for `CN(Cc1ccco1)C(=O)Cn1ncc2c([nH]c3ccccc32)c1=O`, the potentiation was 61.1% (active).

Regarding `CN1CCN(NC(=O)Nc2cc(Cl)cc(Cl)c2)CC1`, the outcome was inactive.

With `Cc1ccc2nc(C(=O)N3CCc4c([nH]c5ccccc45)C3c3ccccn3)cn2c1` (stereo not drawn), the result was inactive.

As to `Clc1ccc(N=C2SCC3CCCCN23)cc1` (stereo not drawn), the potentiation is 35.2% (active).

For `O=S(=O)(c1ccc(Oc2ccc(Br)cc2)cc1)N1CCOCC1`, the outcome was inactive.

On to `O=S(=O)(Nc1ccc(S(=O)(=O)Nc2cccc3ccccc23)cc1)c1ccccc1`, for which the result was inactive.

Turning to `COc1ccc(N(C(=O)c2snc(C(N)=O)c2N)C(C(=O)NC2CCCCC2)c2ccc(C)o2)c(OC)c1` (stereo not drawn), the result was inactive.

Take `Cc1ccc(S(=O)(=O)Nc2ccc(N=Nc3ccc(O)cc3)cc2)cc1`: the result was inactive.

As for `O=C(c1ccccc1)c1coc2ccc(O)c(CN3CCOCC3)c12`, the result was inactive.

For the compound `CCOc1ccc(N=CNc2ccc(OCC)cc2)cc1`, the potentiation was 23% (active).

Take `COCCSc1ccccc1C(=O)N1CCC(Cc2ccccc2)CC1`: the result was inactive.

With `O=C(c1ccccc1F)N1CCN(c2ccc([N+](=O)[O-])c3cccnc23)CC1`, the potentiation was 16.5% (active).

Turning to `Cc1ccc(NS(=O)(=O)c2cc(C(=O)N3CCc4ccccc4C3)ccc2Cl)cc1`, the potentiation was 9.01% (active).

Consider `CCn1cc(CN2CCC(n3nccc3NC(=O)CCOc3ccccc3)CC2)c(C)n1`, for which the outcome was inactive.

For `CCN1CCN(c2ccc(S(=O)(=O)N3CCCCC3)cc2NC(=O)COc2cc(C)ccc2Cl)CC1`, the potentiation is 17.8% (active).

As for `CN(C)CCCCOc1cccc(Br)c1`, the potentiation was 20% (active).

Regarding `CC(C)c1ccc(C(C)NCCS(=O)(=O)c2ccc(Br)cc2)cc1` (stereo not drawn), the potentiation is 21.2% (active).

With `COc1cc2c(C(=O)N3CCN(C)CC3)c(CSc3ccccc3)n(C)c2cc1Br`, the potentiation was 10.5% (active).

Turning to `Cc1c(N2C(=O)/C(=C/c3ccccc3)SC2=S)c(=O)n(-c2ccccc2)n1C`, the outcome was inactive.

Regarding `Cc1n[nH]c(C)c1Cc1c(F)cccc1Cl`, the outcome was inactive.

With `O=C(Nc1ccc([N+](=O)[O-])cn1)C1CCCCC1`, the result was inactive.

Regarding `O=c1[nH][nH]c(-c2ccccc2)c1C=Nc1ccc(F)cc1F`, the potentiation was 86% (active).

With `COc1ccccc1C1/C(=C(\O)c2ccc3c(c2)OCCO3)C(=O)C(=O)N1Cc1cccnc1` (stereo not drawn), the outcome was inactive.

In the case of `CCN(CC)CCSc1nnc2c3ccccc3n(Cc3ccccc3)c2n1`, the result was inactive.

As for `CCCn1c(SCC(=O)N2c3ccccc3Sc3ccccc32)nc2c1c(=O)n(C)c(=O)n2C`, the potentiation is 45.1% (active).
